Consider 35 compounds from ChEMBL document CHEMBL1157410, “7-aryl 1,5-dihydro-benzo[e][1,4]oxazepin-2-ones and analogs as non-steroidal progesterone receptor antagonists” (Bioorg Med Chem, 2008).

Molecules are shown by their SMILES.

The target of the first test is T1, Progesterone receptor (Homo sapiens, UniProt P06401).
T1 sequence (P06401 whole entry): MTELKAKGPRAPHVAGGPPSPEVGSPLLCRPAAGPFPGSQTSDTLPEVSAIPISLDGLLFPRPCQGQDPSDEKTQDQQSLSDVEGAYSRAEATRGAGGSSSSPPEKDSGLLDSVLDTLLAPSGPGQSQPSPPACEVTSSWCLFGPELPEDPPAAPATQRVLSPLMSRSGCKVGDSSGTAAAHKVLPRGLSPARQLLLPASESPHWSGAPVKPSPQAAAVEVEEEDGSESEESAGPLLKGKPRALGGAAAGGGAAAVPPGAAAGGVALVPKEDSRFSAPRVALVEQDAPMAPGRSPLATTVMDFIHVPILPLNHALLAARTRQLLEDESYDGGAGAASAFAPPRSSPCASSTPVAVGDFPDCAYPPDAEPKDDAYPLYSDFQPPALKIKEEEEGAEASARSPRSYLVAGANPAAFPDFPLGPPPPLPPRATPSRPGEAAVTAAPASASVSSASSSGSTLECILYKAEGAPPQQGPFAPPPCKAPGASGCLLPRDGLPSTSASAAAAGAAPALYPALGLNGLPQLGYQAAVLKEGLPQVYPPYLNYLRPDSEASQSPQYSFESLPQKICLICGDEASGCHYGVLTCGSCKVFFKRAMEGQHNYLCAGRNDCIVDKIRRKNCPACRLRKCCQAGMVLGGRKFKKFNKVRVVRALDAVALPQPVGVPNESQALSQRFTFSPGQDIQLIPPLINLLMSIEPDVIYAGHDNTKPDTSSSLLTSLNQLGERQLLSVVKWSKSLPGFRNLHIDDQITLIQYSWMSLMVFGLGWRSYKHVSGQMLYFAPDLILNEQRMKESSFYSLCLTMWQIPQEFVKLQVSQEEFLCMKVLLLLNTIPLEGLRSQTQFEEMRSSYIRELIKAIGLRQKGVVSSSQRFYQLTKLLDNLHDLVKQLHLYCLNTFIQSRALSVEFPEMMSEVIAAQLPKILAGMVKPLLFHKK
In words: Inhibition of progesterone receptor mediated progesterone-induced alkaline phosphatase activity in human T47D cells.
Conditions: not given
The format is cell-based.
Turning to `CC1(C)OCC(=O)Nc2ccc(-c3cccc(F)c3F)cc21`, half-maximal inhibition (IC50) required 15.7 nM.

Consider `O=C1COC(c2ccccc2)(c2ccccc2)c2cc(-c3ccc(F)c(Cl)c3)ccc2N1`, for which the IC50 (usually the concentration at which inhibition is half-maximal) came out at 88 nM.

In turn, `CC(C)C1(c2cccs2)OCC(=O)Nc2ccc(-c3cc(F)cc(C#N)c3)cc21` (stereo not given) yielded an IC50 of 138 nM.

`CCC1(c2cccs2)OCC(=O)Nc2ccc(-c3csc(C#N)c3)cc21` (stereo not given) yielded an IC50 of 108 nM.

`CC1(C)OCC(=O)Nc2ccc(-c3ccccc3F)cc21` yielded an IC50 of 62.1 nM.

Turning to `CC1(C)OCC(=O)Nc2ccc(-c3ccc(F)c(F)c3)cc21`, the IC50 stood at 29.3 nM.

As for `CC(C)C1(c2cccs2)OCC(=O)Nc2ccc(-c3ccc(F)c(Cl)c3)cc21` (stereo not given), half-maximal inhibition (IC50) required 366 nM.

Take `CC1(C)OCC(=O)Nc2ccc(-c3ccc(F)c(Cl)c3)cc21`: half-maximal inhibition (IC50) required 30.1 nM.

For `CCCC1(c2cccs2)OCC(=O)Nc2ccc(-c3ccc(F)c(Cl)c3)cc21` (stereo not given), the IC50 amounted to 349 nM.

In turn, `O=C1COC(c2ccc(Cl)s2)(c2ccc(Cl)s2)c2cc(-c3ccc(F)c(Cl)c3)ccc2N1` showed an IC50 of 1000 nM.

On to `CC1(C)OCC(=O)Nc2ccc(-c3ccc(F)cc3)cc21`, for which the IC50 is 100 nM.

On to `N#Cc1cc(F)cc(-c2ccc3c(c2)C(c2ccco2)(C(F)(F)C(F)(F)F)OCC(=O)N3)c1` (stereo not given), for which the IC50 was determined as 34.1 nM.

The compound `O=C1COC(c2ccco2)(C(F)(F)C(F)(F)F)c2cc(-c3ccc(F)c(Cl)c3)ccc2N1` (stereo not given) yielded an IC50 of 82.4 nM.

`O=C1COC(c2cccs2)(c2cccs2)c2cc(-c3ccc(F)c(Cl)c3)ccc2N1` displayed an IC50 of 65.2 nM.

The compound `CCC1(c2ccsc2)OCC(=O)Nc2ccc(-c3ccc(F)c(Cl)c3)cc21` (stereo not given) displayed an IC50 of 117 nM.

Regarding `CCC1(c2cccs2)OCC(=O)Nc2ccc(-c3cc(F)cc(C#N)c3)cc21` (stereo not given), the IC50 worked out at 100 nM.

Turning to `CCC1(c2cccs2)OCC(=O)Nc2ccc(-c3ccc(F)c(Cl)c3)cc21` (stereo not given), the midpoint of inhibition, the IC50, lay at 208 nM.

Regarding `CC1(C)OCC(=O)Nc2ccc(-c3cc(Cl)cc(C#N)c3)cc21`, the IC50 came out at 34.6 nM.

With `CC1(C)OCC(=O)Nc2ccc(-c3cc(F)cc(F)c3)cc21`, the IC50 worked out at 30 nM.

Turning to `CCC1(c2ccco2)OCC(=O)Nc2ccc(-c3coc(C#N)c3)cc21` (stereo not given), it took 29.9 nM to reach half-maximal inhibition (IC50).

Take `CCC1(c2ccco2)OCC(=O)Nc2ccc(-c3ccc(F)c(Cl)c3)cc21` (stereo not given): the IC50 is 62.5 nM.

The compound `CC1(c2cccs2)OCC(=O)Nc2ccc(-c3ccc(F)c(Cl)c3)cc21` (stereo not given) registered an IC50 of 65.5 nM.

For the compound `CC1(C)OCC(=O)Nc2ccc(-c3cc(F)cc(Cl)c3)cc21`, the IC50 came out at 15 nM.

For `N#Cc1cc(F)cc(-c2ccc3c(c2)C(c2ccc(Cl)s2)(c2ccc(Cl)s2)OCC(=O)N3)c1`, 1000 nM corresponded to half-maximal inhibition (IC50).

Turning to `CC1=NCC(=O)Nc2ccc(-c3ccc(F)c(Cl)c3)cc21`, the IC50 is 677 nM.

In turn, `CCC1(c2ccsc2)OCC(=O)Nc2ccc(-c3cc(F)cc(C#N)c3)cc21` (stereo not given) returned an IC50 of 59.2 nM.

`CN1CC(=O)Nc2ccc(-c3ccc(F)c(Cl)c3)cc2C1(C)C` displayed an IC50 of 105 nM.

Consider `CC1(C)OCC(=O)Nc2ccc(-c3cccc(F)c3)cc21`, for which the IC50 is 14.9 nM.

In turn, `O=C1COC(c2ccco2)(c2ccco2)c2cc(-c3ccc(F)c(Cl)c3)ccc2N1` displayed an IC50 of 22.5 nM.

Regarding `CC(C)C1(c2cccs2)OCC(=S)Nc2ccc(-c3cc(F)cc(C#N)c3)cc21` (stereo not given), half-maximal inhibition (IC50) required 78.2 nM.

On to `CC1(C)OCC(=O)Nc2ccc(-c3cc(Cl)cc(Cl)c3)cc21`, for which the half-inhibitory concentration (IC50) was determined as 29.1 nM.

The compound `N#Cc1cc(F)cc(-c2ccc3c(c2)C(c2cccs2)(c2cccs2)OCC(=O)N3)c1` gave an IC50 of 26.6 nM.

Another test deals with T1, Progesterone receptor. As to the kind of experiment: Agonist activity at progesterone receptor assessed as alkaline phosphatase activity in human T47D cells.
Conditions: not given
Take `CC1(C)OC(=O)Nc2ccc(-c3cc(F)cc(C#N)c3)cc21`: the half-maximal effective concentration (EC50) (commonly the concentration that produces a half-maximal response) was found to be 90 nM.

Staying with this test, now noted: read-out: EC50.
On to `CC1(C)OCC(=S)Nc2ccc(-c3cc(F)cc(F)c3)cc21`, for which the EC50 amounted to 35.8 nM.

For another test, the target named is T2, Mineralocorticoid receptor (Homo sapiens) (UniProt P08235).
T2 sequence (whole entry): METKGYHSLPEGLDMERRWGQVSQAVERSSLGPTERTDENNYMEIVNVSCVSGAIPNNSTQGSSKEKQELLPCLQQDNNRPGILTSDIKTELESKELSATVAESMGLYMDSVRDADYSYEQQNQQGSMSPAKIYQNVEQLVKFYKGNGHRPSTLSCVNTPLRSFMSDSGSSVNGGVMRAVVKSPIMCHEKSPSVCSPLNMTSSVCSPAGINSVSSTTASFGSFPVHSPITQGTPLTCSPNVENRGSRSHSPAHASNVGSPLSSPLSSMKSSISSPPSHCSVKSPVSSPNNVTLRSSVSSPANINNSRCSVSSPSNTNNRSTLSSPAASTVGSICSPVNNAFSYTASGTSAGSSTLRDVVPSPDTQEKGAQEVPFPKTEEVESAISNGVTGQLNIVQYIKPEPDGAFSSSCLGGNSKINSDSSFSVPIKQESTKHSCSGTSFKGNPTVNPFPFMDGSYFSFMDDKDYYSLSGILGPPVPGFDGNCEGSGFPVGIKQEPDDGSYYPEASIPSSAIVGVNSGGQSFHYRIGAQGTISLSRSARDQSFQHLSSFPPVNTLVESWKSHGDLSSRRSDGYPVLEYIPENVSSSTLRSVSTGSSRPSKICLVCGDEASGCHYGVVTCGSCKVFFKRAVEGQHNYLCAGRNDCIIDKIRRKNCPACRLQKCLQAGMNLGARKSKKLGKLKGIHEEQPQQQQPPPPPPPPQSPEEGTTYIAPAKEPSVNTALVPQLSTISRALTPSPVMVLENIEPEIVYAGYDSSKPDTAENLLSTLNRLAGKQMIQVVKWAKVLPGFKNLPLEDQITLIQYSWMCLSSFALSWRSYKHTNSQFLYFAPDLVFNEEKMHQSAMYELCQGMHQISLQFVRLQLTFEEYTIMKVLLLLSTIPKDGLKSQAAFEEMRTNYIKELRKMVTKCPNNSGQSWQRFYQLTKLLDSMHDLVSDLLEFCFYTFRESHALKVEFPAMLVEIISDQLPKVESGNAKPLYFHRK
In words: Antagonist activity at cloned mineralocorticoid receptor-ligand binding domain expressed in african green monkey COS7 cells by GAL4 luciferase reporter assay. The conditions noted are these: COS-7; concentration not given here. The format is cell-based. In outline: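 GAL4 DNA-binding domain fused to receptor ligand-binding domain, one-hybrid format. LBD fusion and GAL4_UAS (5 copies, E1b minimal TATA) luciferase reporter plasmids, 50 ng/well each, transfected 16 h into COS-7 cells. Cells grown in phenol red-free DMEM with 10% charcoal/dextran-treated FBS. Compound exposure 20 h, then luciferase read on lysates. Mean of at least duplicate determinations.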
For orientation: A reporter such as luciferase makes a cellular process visible.
Regarding `CC#C[C@]1(O)CC[C@H]2[C@@H]3CCC4=CC(=O)CCC4=C3[C@@H](c3ccc(N(C)C)cc3)C[C@@]21C`, the inhibition (usually the relative decrease from the control value, in per cent) turned out to be 96%.
